One series addresses T1, Thrombopoietin receptor (Homo sapiens, UniProt P40238).
T1 sequence (P40238 whole entry): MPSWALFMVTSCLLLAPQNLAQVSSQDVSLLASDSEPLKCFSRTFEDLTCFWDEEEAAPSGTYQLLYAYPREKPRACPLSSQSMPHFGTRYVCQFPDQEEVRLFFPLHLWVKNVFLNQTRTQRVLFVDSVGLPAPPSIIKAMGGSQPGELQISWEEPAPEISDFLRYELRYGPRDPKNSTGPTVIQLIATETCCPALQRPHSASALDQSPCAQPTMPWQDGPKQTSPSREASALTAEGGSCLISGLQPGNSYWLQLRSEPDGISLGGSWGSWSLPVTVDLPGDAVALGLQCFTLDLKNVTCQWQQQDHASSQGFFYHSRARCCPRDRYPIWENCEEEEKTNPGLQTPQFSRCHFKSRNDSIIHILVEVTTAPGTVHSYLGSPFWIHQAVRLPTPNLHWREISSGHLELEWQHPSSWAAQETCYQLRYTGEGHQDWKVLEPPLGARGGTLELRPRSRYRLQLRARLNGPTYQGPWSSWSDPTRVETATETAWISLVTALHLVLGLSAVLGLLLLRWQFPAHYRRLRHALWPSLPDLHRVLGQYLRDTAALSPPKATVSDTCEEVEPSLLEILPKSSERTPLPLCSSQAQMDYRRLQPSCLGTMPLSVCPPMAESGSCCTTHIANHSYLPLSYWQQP
Kind of series: Agonist activity at human TPO receptor expressed in murine BaF3 cells.

For series [1], the system named is Rattus norvegicus. In words: Toxicity in rat assessed as elevation of AST level at 50 mg/kg, po. The class given is organism-based. Details: dose 50 mg/kg, route oral. Conditions: in vivo. Put shortly: (§1)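 Single oral doses of 50, 250 or 500 mg/kg given to rats, each study with its own control group. Mean serum AST and ALT (IU/L) measured. Histopathology of liver also examined.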

Series [2] concerns Rattus norvegicus. In words: Toxicity in rat assessed as elevation of AST level at 250 mg/kg, po. The class given is organism-based. Details: dose 250 mg/kg, route oral. Conditions: in vivo. An outline of the steps: as §1
For series [3], the system named is Rattus norvegicus. In words: Toxicity in rat assessed as elevation of AST level at 500 mg/kg, po. In kind it is organism-based. Details: dose 500 mg/kg, route oral. Conditions: in vivo. Put shortly:
as §1

For series [4], the system named is Rattus norvegicus. Kind of series: Toxicity in rat assessed as elevation of ALT level at 50 mg/kg, po. Conditions: in vivo. In kind it is organism-based. Further details: dose 50 mg/kg, route oral. An outline of the steps:
as §1

In series [5] the test system is Rattus norvegicus. In words: Toxicity in rat assessed as elevation of ALT level at 250 mg/kg, po. In kind it is organism-based. Further details: dose 250 mg/kg, route oral. Conditions: in vivo. An outline of the steps: as §1
The subject of series [6] is Rattus norvegicus. In words: Toxicity in rat assessed as elevation of ALT level at 500 mg/kg, po. In kind it is organism-based. Details: dose 500 mg/kg, route oral. The conditions noted are these: in vivo. Put shortly:
as §1

Series [7] is described as follows: Cmax in rat at 50 mg/kg, po. In kind it is ADME, organism-based. Details: dose 50 mg/kg, route oral. Conditions: in vivo. Put shortly:
(§2)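 Rats given single oral doses of 50, 250 or 500 mg/kg, with a separate vehicle control group in each study. Mean Cmax (µg/mL) and mean AUC0–24 (µg h/mL) taken as total (bound plus unbound) plasma concentrations.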

Series [8] can be described thus: AUC (0 to 24 hrs) in rat at 50 mg/kg, po. In kind it is ADME, organism-based. Details: time < 24 hr, dose 50 mg/kg, route oral. The conditions noted are these: plasma. Put shortly:
as §2

A short description of series [9]: Cmax in rat at 250 mg/kg, po. The class given is ADME, organism-based. Details: dose 250 mg/kg, route oral. Conditions: in vivo. An outline of the steps: as §2
The nature of series [10]: AUC (0 to 24 hrs) in rat at 250 mg/kg, po. In kind it is ADME, organism-based. Further details: time < 24 hr, dose 250 mg/kg, route oral. The conditions noted are these: plasma. Put shortly: as §2
Series [11] can be described thus: Cmax in rat at 500 mg/kg, po. The class given is ADME, organism-based. Details: dose 500 mg/kg, route oral. The conditions noted are these: in vivo. Put shortly:
as §2

A short description of series [12]: AUC (0 to 24 hrs) in rat at 500 mg/kg, po. Conditions: plasma. Further details: time < 24 hr, dose 500 mg/kg, route oral. The class given is ADME, organism-based. An outline of the steps:
as §2

Series [13] is filed under the species Mus musculus. Kind of series: Increase of platelets level in human TPO receptor transgenic mouse measured after 6 days. The class given is functional, organism-based. An outline of the steps:
(§3)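 Human TPO receptor transgenic mice (knock-out/human knock-in of receptor exons 8–10, spanning the transmembrane domain) and wild-type mice given compound on days 0 and 1. Platelets counted on day 6.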

Series [14] concerns Rattus norvegicus. Kind of series: Toxicity in rat assessed as histopathological changes at 10 to 150 mg/kg, po after 4 days. The class given is organism-based. Further details: dose 10-150 mg/kg, route oral. The conditions noted are these: in vivo, 96 h. Put shortly: (§4)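 Rats dosed orally once daily for four days at 10, 50 or 150 mg/kg, four animals per dose. Clinical pathology including ALT and bilirubin checked on days 1 and 5. Histopathology examined.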

The subject of series [15] is Rattus norvegicus. In words: Toxicity in rat assessed as change in clinical pathology at 10 to 150 mg/kg, po after 4 days. In kind it is organism-based. Details: dose 10-150 mg/kg, route oral. The conditions noted are these: in vivo, 96 h. Put shortly: as §4
The species entered for series [16] is Mus musculus. Kind of series: Increase of platelets level in mouse measured after 6 days. The class given is functional, organism-based. An outline of the steps:
as §3

The values that follow come from ChEMBL document CHEMBL1177821, “Structure-activity relationships and hepatic safety risks of thiazole agonists of the thrombopoietin receptor” (Bioorg Med Chem Lett, 2010).

The source made the active and inactive calls. The rule behind the calls is not given here.

Turning to `O=C(Nc1nc(-c2ccc(F)c(OCC(F)(F)F)c2)c(F)s1)c1cnc(N2CCC(C(=O)O)CC2)c(Cl)c1`, the EC50 on Thrombopoietin receptor amounted to 950 nM.
On the same count and under the same terms, as for `O=C(Nc1nc(-c2ccc(F)c(C(F)(F)F)c2)cs1)c1cnc(N2CCC(C(=O)O)CC2)c(Cl)c1`, the figure is 100 nM; as for `O=C(Nc1nc(-c2ccc(Cl)c(Cl)c2)c(F)s1)c1cnc(N2CCC(C(=O)O)CC2)c(Cl)c1`, > 1000 nM.
Consider `N#Cc1sc(NC(=O)c2cnc(N3CCC(C(=O)O)CC3)c(Cl)c2)nc1-c1ccc(F)c(C(F)(F)F)c1`, for which the EC50 on Thrombopoietin receptor is > 898 nM.
The same measure, in the same setting: under `CCCCc1cc(-c2nc(NC(=O)c3cnc(N4CCC(C(=O)O)CC4)c(Cl)c3)sc2F)ccc1F` stands 220 nM.
On to `O=C(Nc1nc(-c2cccc(C(F)(F)F)c2F)cs1)c1cnc(N2CCC(C(=O)O)CC2)c(Cl)c1`, for which the Activity in the series on Rattus norvegicus [1] is on record as 1937 IU/L; in the series with Rattus norvegicus [2], 2952 IU/L; in the series with Rattus norvegicus [3] it was 3495 IU/L; with Rattus norvegicus [4], 442 IU/L; in the series on Rattus norvegicus [5], 450 IU/L; in the series on Rattus norvegicus [6], 579 IU/L. The Activity entry with Rattus norvegicus [14] and in the series on Rattus norvegicus [15] was “Non-toxic” each time. Also, the Cmax in series [7] was determined as 20000 ng/mL; in series [9], 48000 ng/mL; in series [11], 84 µg/mL. For the same compound, the AUC(0-t) at 24 h in series [8] turned out to be 84000 ng·h/mL; in [10] it was 832 µg·h/mL; in [12], 1490 µg·h/mL. Moreover, in the series filed under Mus musculus [13], the EC50 came out at 27 µg·h/mL. In addition, in the series filed under Mus musculus [16], the result was inactive.
Consider `CC(C)Cc1cc(-c2nc(NC(=O)c3cnc(N4CCC(C(=O)O)CC4)c(Cl)c3)sc2F)ccc1F`, for which, at Thrombopoietin receptor, the EC50 was found to be 58 nM.
On the same count and under the same terms, under `O=C(Nc1nc(-c2ccc(F)c(Cl)c2)c(F)s1)c1cnc(N2CCC(C(=O)O)CC2)c(Cl)c1` stands 480 nM.
On the same count and under the same terms, as for `O=C(Nc1nc(-c2ccc(F)c(OC(F)(F)F)c2)c(F)s1)c1cnc(N2CCC(C(=O)O)CC2)c(Cl)c1`, the figure is 620 nM.
Still for that read-out and setting: as for `CCOCc1cc(-c2nc(NC(=O)c3cnc(N4CCC(C(=O)O)CC4)c(Cl)c3)sc2F)ccc1F`, the figure is > 970 nM; as for `CCc1sc(NC(=O)c2cnc(N3CCC(C(=O)O)CC3)c(Cl)c2)nc1-c1ccc(F)c(C(F)(F)F)c1`, 160 nM; as for `O=C(Nc1nc(-c2ccc(F)c(Br)c2)c(F)s1)c1cnc(N2CCC(C(=O)O)CC2)c(Cl)c1`, 670 nM.
Take `O=C(Nc1nc(-c2ccc(F)c(C(F)(F)F)c2)ns1)c1cnc(N2CCC(C(=O)O)CC2)c(Cl)c1`: the EC50 at Thrombopoietin receptor was found to be 574 nM.
As to `O=C(Nc1nc(-c2ccc(F)c(C(F)(F)F)c2)c(F)s1)c1cnc(N2CCC(C(=O)O)CC2)c(Cl)c1`, the EC50 is 7 µg·h/mL in the series listed under Mus musculus [13] and 89 nM on Thrombopoietin receptor. In addition, the Activity entry in the series with Rattus norvegicus [14] and in the series on Rattus norvegicus [15] was “Non-toxic” throughout. Besides, the result in the series listed under Mus musculus [16] was inactive.
As for `Cc1sc(NC(=O)c2cnc(N3CCC(C(=O)O)CC3)c(Cl)c2)nc1-c1ccc(F)c(C(F)(F)F)c1`, the EC50 on Thrombopoietin receptor was 66 nM.
Still for that read-out and setting: under `O=C(Nc1nc(-c2cccc(C(F)(F)F)c2F)c(F)s1)c1cnc(N2CCC(C(=O)O)CC2)c(Cl)c1` stands 702 nM; under `CCCc1sc(NC(=O)c2cnc(N3CCC(C(=O)O)CC3)c(Cl)c2)nc1-c1ccc(F)c(C(F)(F)F)c1`, 130 nM.
Still for that read-out and setting: under `O=C(Nc1nc(-c2ccc(F)c(C(F)(F)F)c2)c(Cl)s1)c1cnc(N2CCC(C(=O)O)CC2)c(Cl)c1` stands 86 nM; under `O=C(Nc1ccn(-c2cccc(C(F)(F)F)c2F)n1)c1cnc(N2CCC(C(=O)O)CC2)c(Cl)c1`, > 811 nM.

The Cmax is the highest concentration seen after dosing. By AUC(0-t) is commonly meant exposure summed from dosing to a finite time, without extrapolation to infinity. Low readings indicate less exposure, high ones more exposure.
